# FAS-TE inh: FAS thioesterase (human) inhibition. P49327. recombinant FAS-TE, OMFH fluorogenic substrate, fluorescence endpoint. inhibition, % at 15 µM. 360,000 tested, 0.67% active;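 active means compounds whose normalised, plate-corrected inhibition of enzyme fluorescence in the single-dose primary screen is 50% or more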;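 further: 0% = DMSO with enzyme and 100% = substrate without enzyme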
# hiPSC survival: enhancers of human iPSC single-cell survival. hiPSC single-cell survival, ATPlite luminescence; 100% = ROCK inhibitor wells, 0% = DMSO. survival enhancement, % at 20 µM. 360,000 tested, 0.044% active; in the data active means survival enhancement above about 18%;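 further: cells exposed to compounds for 16 hours before the ATP read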
# NR3A LBD binder: NR3A (human) ligand-binding domain modulation. AID 1259313. NR3A LBD differential scanning fluorimetry, Tm shift; 0% = protein alone, 100% = glycine-bound protein. 340,000 tested, 2.5% active. Tm shift relative to glycine control, % at 25 µM;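 active means melting temperature shift of at least 10% of the positive control shift, at one fixed dose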
# SENP1 inh: SENP1 (human) catalytic domain inhibition; Q9P0U3; recombinant SENP1 catalytic domain, CyPet-SUMO1-YPet FRET cleavage; AID 624204; inhibition, % at 10 µM; 360,000 tested, 0.21% active;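 active means inhibition at least 30% at 10 µM, raw YFP signal under a set limit, fluorescence ratio 0.5 to 1.5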;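 further: 0% = enzyme with DMSO and 100% = no enzyme wells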
#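 Compound: 10 µM single point, 0.5% DMSO; Test system: hSENP1 catalytic domain, recombinant; Timing: 50 min reaction at room temperature; Technique: FRET, CFP and YFP emission; Control set: no-enzyme wells low, DMSO-plus-enzyme wells high control.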
# H9c2 protect: myocardial damage modulation in H9c2 cells | protection from H2O2 cell death, % at 20 µM | 360,000 tested, 0.63% active | H9c2 cardiomyocytes, H2O2 injury protection, ATPLite, 2 h | AID 588492;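 active means compounds giving at least 50% protection of heart cells from peroxide-induced death in the single-dose screen, raw or plate-pattern-corrected value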;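 further: 0% = DMSO wells with peroxide and 100% = DMSO wells without peroxide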
# Arrestin-AP2 inh: blocks beta-arrestin peptide binding to AP2 adaptin. FITC-arrestin peptide / GST-AP2 beads, flow cytometry; AP2 beta2 appendage carries R879A mutation. inhibition, % at 10 µM. 340,000 tested, 0.31% active. AID 504490;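 active means inhibition above a set limit, near 3 SD of compounds lacking own fluorescence, cut at about 54% in these data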;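 further: plate controls were DMSO wells for no effect and 5 µM unlabelled arrestin peptide for full effect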
#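 System: GST-AP2 R879A bound to glutathione beads, E. coli-expressed. Also added: 50 nM FITC-arrestin peptide. Schedule: compound with beads 12 min RT, then probe 1 h RT. Signal: bead flow cytometry, FITC channel. Read-out basis: percent response.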
# * marks the source's active call; other numbers are inactive results; x = no result shown. Compounds with a hit are over-represented: about 4% of the library has one in this group of screens.
SMILES,FAS-TE inh,hiPSC survival,NR3A LBD binder,SENP1 inh,H9c2 protect,Arrestin-AP2 inh
CS(=O)(=O)Nc1cccc(NC(=O)C2Cc3c(-c4ccccc4)ccnc3O2)c1 (configuration not stated),1.1,-0.3,x,-1.2,-9.3,x
CC(C)(C(=O)N1CCC1(C)C(=O)NS(=O)(=O)c1ccccc1Cl)c1ccccc1 (configuration not stated),-5.2,-1.3,x,0.6,-8.0,x
CC(=O)CSc1ccc(-c2nc3ccccc3[nH]2)cn1,-2.2,-0.8,-13.3,0.3,-14.2,14.5
O=C(O)c1ccc(N/N=C/c2c[nH]c3ccccc23)cc1,-3.4,-0.5,10.2*,7.5,9.2,3.5
Cc1cccc(C(=O)Nc2ccc3ccccc3c2)c1,21.6,-0.9,8.7,0.9,-10.1,14.7
CC(C)(C)OC(=O)N1CCOCCOCCN(C(=O)OC(C)(C)C)CCOCCOCC1,0.2,5.8,705.0*,1.1,4.3,-0.1
Cc1csc(SCc2nc3sc4c(c3c(=O)[nH]2)CCC4)n1,-3.5,-2.0,0.0,-1.2,51.7*,17.2
O=C(Nc1ccccc1)OCCOc1ccccc1,0.9,-0.8,-11.1,1.2,0.1,16.8
Cc1cccc(C(=O)OCC(=O)N(C)CC(=O)Nc2ccc(Cl)c(C(F)(F)F)c2)c1,29.4,-0.4,11.9*,-1.7,-16.6,1.1
CCCN(CCC)S(=O)(=O)c1ccc(C(=O)OCCN2C(=O)c3cccc4c(N5CCOCC5)ccc(c34)C2=O)cc1,-108.9,-0.6,17.4*,-28.0,1.3,1.5
FC(F)(F)c1cccc(NC(=S)NCC2COc3ccccc3O2)c1 (configuration not stated),34.2,1.7,22.9*,2.1,-13.6,38.2
COC(=O)c1ccc(COC(=O)C2CCN(S(=O)(=O)c3c(C)cc(C)cc3C)CC2)o1,29.2,0.9,x,1.3,-5.5,x
O=C1NC(=S)SC1=Cc1ccccc1Cl,5.5,-2.3,-4.9,4.0,-16.6,1.1
O=Nc1ccc(NO)c2ccccc12,-34.6,0.4,x,1.3,-17.8,x
COc1cc(-c2ccc3c(=O)c4ccccc4n(C)c3c2)cc(OC)c1OC,16.5,-0.6,-27.8,-24.3,88.5*,2.3
Cc1ccc(-c2nn3c(C)nnc3s2)cc1NC(=O)COc1ccc(Cl)cc1,7.0,-1.7,-4.6,-11.3,50.3*,1.9
C=CCNC(=O)C1CC2Cn3c(nc4cc5ccccc5cc43)C2N1C (configuration not stated),-5.8,0.6,11.5*,-3.4,16.5,-1.7
CCc1nc2ccc(C(=O)NCCCn3ccnc3)cn2c1N(CC)CCOC,-2.7,4.6,x,0.2,0.8,x
CCCCN1/C(=C/c2ccc3ccccc3[n+]2CC)Sc2ccccc21,-34.0,-1.3,1.0,70.1*,-23.4,-38.0
O=S(=O)(NCCc1csc(-c2cccnc2)n1)c1cccs1,-6.4,-2.0,12.8*,-1.1,-0.8,0.8
COc1ccc(CCN=C(C)c2cc(C)c(C)cc2O)cc1OC,-2.7,-0.4,14.8*,4.1,-1.6,5.2
O=C(NO)c1ccc(C(=O)N(C2CCCCC2)C2CCCCC2)cc1,-20.5,-2.7,-1.0,-0.3,80.6*,0.8
COc1ccc(CCCNC(=O)C2(C)Cc3c(-c4ccc(NC(C)=O)cc4)ccnc3O2)cc1 (configuration not stated),1.3,8.0,x,3.7,63.6*,x
O=c1cc(-c2ccccc2)nc2nc(SCc3ccccc3)[nH]n12,1.2,31.4*,-9.9,-1.4,0.5,21.9
COc1cc(-c2cnc3c(NC=O)cc(-c4cccnc4)cn23)cc(OC)c1OC,-3.3,-3.1,x,-6.4,76.0*,x
SMILES,FAS-TE inh,hiPSC survival,NR3A LBD binder,SENP1 inh,H9c2 protect,Arrestin-AP2 inh
O=C(Nc1ccc2nc([C@@H]3O[C@H](CO)[C@@H](O)[C@H](O)[C@H]3O)[nH]c2c1)NC(c1ccccc1)c1ccccc1,6.7,4.5,x,-0.4,0.9,x
Cc1ccc(NC(=O)/C=C/c2ccc([N+](=O)[O-])s2)cc1,-7.0,-2.7,-5.9,-21.7,0.3,21.3
O=C(O)c1ccc(N/N=C/c2ccnc3ccccc23)cc1,-1.6,0.2,-6.1,-38.8,1.1,1.3
CC(OC(=O)C1=COCCO1)C(=O)Nc1ccccc1C#N (configuration not stated),-8.3,-0.6,-1.6,0.3,8.1,6.9
CN1CCN(c2cc(-c3ccc4ccccc4c3)nc3ccnn23)CC1,-13.6,3.0,x,-18.6,1.3,x
OC[C@@H]1CN(Cc2cccc3ccccc23)C[C@H](n2cnc3c(NCc4ccco4)ncnc32)O1,1.0,-1.6,x,-5.8,13.7,x
COc1ccc(CCNC(=O)c2cc(-c3cc(Cl)ccc3O)n[nH]2)cc1OC,5.2,-0.2,10.4*,0.0,-7.5,-7.3
Cc1cccc(C)c1NC(=O)C1c2ccccc2OCC(=O)N1Cc1ccccc1 (configuration not stated),-7.7,-1.2,x,1.2,x,x
O=C(Nc1ccncc1)Nc1cccc(F)c1,-4.7,-0.5,14.2*,-0.6,-2.9,33.2
Cc1ccc(F)cc1C(=O)N1CCOCC1c1cc(C(=O)NCc2ccccc2)no1 (configuration not stated),0.8,-0.5,x,4.6,4.3,x
COc1cc(CNc2ncnc3c2ncn3[C@H]2CN(CCN3CCOCC3)C[C@@H](CO)O2)cc(OC)c1OC,-4.6,-1.5,x,1.7,3.6,x
CCCc1cc(C(N)=S)ccn1,-3.7,1.2,11.5*,-1.2,1.6,-3.2
O=c1c(/C=N/Nc2ccccc2)c(Sc2nnnn2-c2ccccc2)nc2ccccn12,-156.2,-5.2,15.8*,-21.7,-0.4,16.3
O=C(NCCc1ccc(Cl)cc1)C(=O)c1c[nH]c2ccccc12,-0.7,-0.1,-25.4,0.2,-1.5,14.4
COC(=O)CC1Sc2ccccc2NC1=O (configuration not stated),-9.3,-0.6,13.9*,2.4,-4.2,4.7
COc1cc(F)ccc1-c1csc(C(C)(O)c2ccc(F)c(F)c2)n1 (configuration not stated),28.0,3.1,x,0.3,-12.8,x
CC1(C(=O)NCc2ccccc2Br)CCN1Cc1csc2ccccc12 (configuration not stated),28.6,-0.3,x,-1.0,-9.7,x
